These results are taken from ChEMBL document CHEMBL2157981, “Synthesis of new antimicrobial pyrrolo[2,1-a]isoquinolin-3-ones” (2012).

The subject of one assay is Bacillus cereus. As to the kind of experiment: Bactericidal activity against Bacillus cereus CECT 148 at 0.2 mg/disk after 24 hrs by agar diffusion assay. The class given is functional. Put shortly: (§1)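 Each bacterium, kept as 24-h cultures on solid-medium slants, was reactivated in Nutrient Broth for 24 h at 28 or 37 °C depending on species. 1 mL of this suspension was plated and overlaid with 15 mL Plate Count Agar. Once the agar solidified, five paper disks loaded with test product were applied. Plates were incubated 24 h in the dark at 28 or 37 °C by species.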
(In agar diffusion tests the substance spreads into inoculated agar from a disc or well.)

Another assay relates to Staphylococcus aureus. As to the kind of experiment: Bactericidal activity against Staphylococcus aureus CECT 86 at 0.2 mg/disk after 24 hrs by agar diffusion assay. The class given is functional. In a few lines:
as §1

Another assay relates to Enterococcus faecalis. Nature of the assay: Bactericidal activity against Enterococcus faecalis CECT 481 at 0.2 mg/disk after 24 hrs by agar diffusion assay. The class given is functional. Put shortly: as §1
The test system of another assay is Salmonella typhi. Nature of the assay: Bactericidal activity against Salmonella typhi CECT 409 at 0.2 mg/disk after 24 hrs by agar diffusion assay. The conditions noted are these: for Activity: Salmonella enterica subsp. enterica serovar Typhi. In kind it is functional, Salmonella enterica subsp. enterica serovar Typhi. Put shortly: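 Bacteria from 24-h slant cultures reactivated in Nutrient Broth for 24 h at 28 or 37 °C depending on strain. 1 mL of suspension was placed in a plate and overlaid with 15 mL Plate Count Agar. After solidification, five paper disks loaded with compound were applied. Plates were incubated 24 h in the dark at 28 or 37 °C depending on strain.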

The test system of assay [1] is Escherichia coli. As to the kind of experiment: Bactericidal activity against Escherichia coli CECT 405 at 0.2 mg/disk after 24 hrs by agar diffusion assay. In kind it is functional. Put shortly:
as §1

Assay [2] has as its system Escherichia coli. As to the kind of experiment: Bactericidal activity against Escherichia coli CECT 100 at 0.2 mg/disk after 24 hrs by agar diffusion assay. In kind it is functional. In a few lines: as §1
Assay [3] concerns Pectobacterium carotovorum. As to the kind of experiment: Bactericidal activity against Erwinia carotovora CECT 225 at 0.2 mg/disk after 24 hrs by agar diffusion assay. In kind it is functional. Put shortly:
as §1

For assay [4], the system named is Aspergillus parasiticus. As to the kind of experiment: Fungicidal activity against Aspergillus parasiticus CECT 2681 at 0.4 mg/disk after 48 hrs by agar diffusion assay. The class given is functional, organism-based. Put shortly: (§2)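 Fungi were grown 7 days at 28 °C on PDA, then suspended in 0.05% Tween 80 in sterile water to about 10^6 conidia/mL. 1 mL was mixed into 15 mL PDA. After setting, four 0.5 cm paper disks impregnated with test product were added. Controls were solvent-only disks and benomyl disks, dosed per fungus. The read-out was the no-growth inhibition zone (mm), as the mean ± SE of three independent experiments.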

In assay [5] the test system is Trichoderma viride. As to the kind of experiment: Fungicidal activity against Trichoderma viride CECT 2423 at 0.4 mg/disk after 48 hrs by agar diffusion assay. The class given is functional, organism-based. In a few lines:
as §2

The test system of assay [6] is Fusarium culmorum. As to the kind of experiment: Fungicidal activity against Fusarium culmorum CCM 172 at […] after 48 hrs by agar diffusion assay. The class given is functional, organism-based. The conditions noted are these: 0.4 mg/disk. In a few lines: as §2
Assay [7] relates to Phytophthora citrophthora. Nature of the assay: Fungicidal activity against Phytophthora citrophthora CECT 2353 at 0.4 mg/disk after 48 hrs by agar diffusion assay. The class given is functional, organism-based. Put shortly:
as §2

Assay [8] relates to Geotrichum candidum. As to the kind of experiment: Fungicidal activity against Geotrichum candidum CCM 245 at 0.4 mg/disk after 48 hrs by agar diffusion assay. The class given is functional, organism-based. In a few lines:
as §2

The test system of assay [9] is Trichoderma viride. As to the kind of experiment: Fungicidal activity against Trichoderma viride CECT 2423 at 0.2 mg/disk after 48 hrs by agar diffusion assay. In kind it is functional. In a few lines:
as §2

Assay [10] concerns Fusarium culmorum. Nature of the assay: Fungicidal activity against Fusarium culmorum CCM 172 at 0.2 mg/disk after 48 hrs by agar diffusion assay. The class given is functional. In a few lines:
as §2

Assay [11] relates to Phytophthora citrophthora. Nature of the assay: Fungicidal activity against Phytophthora citrophthora CECT 2353 at 0.2 mg/disk after 48 hrs by agar diffusion assay. In kind it is functional. In a few lines: as §2
Assay [12] concerns Geotrichum candidum. As to the kind of experiment: Fungicidal activity against Geotrichum candidum CCM 245 at 0.2 mg/disk after 48 hrs by agar diffusion assay. The class given is functional. In a few lines:
as §2

Assay [13] concerns Aspergillus parasiticus. Nature of the assay: Fungicidal activity against Aspergillus parasiticus CECT 2681 at 0.2 mg/disk after 48 hrs by agar diffusion assay. In kind it is functional. In a few lines: as §2

The source made the active and inactive calls. No cut-off for these calls is given here.

Regarding `O=C1CCC2c3cc(OCc4ccc(F)cc4)c(OCc4ccc(F)cc4)cc3CCN12` (stereo not drawn), the “inhibition zone (IZ)” value was 7.33 mm in the assay on Bacillus cereus; 0 mm in the assay with Staphylococcus aureus; 6.33 mm with Enterococcus faecalis; 5.83 mm in the assay on Salmonella typhi; 6.83 mm with Escherichia coli [1]; 0 mm in the assay on Escherichia coli [2]. For the same molecule, the “inhibition zone (IZ)” value in assay [3] is 7 mm. The outcome (in the assay with Aspergillus parasiticus [4]; with Trichoderma viride [5]; in the assay on Fusarium culmorum [6]; in assay [7]; in the assay with Geotrichum candidum [8]) was inactive.
`COc1cc2c(cc1Cl)CCN1C(=O)CCC21` (stereo not drawn): the “inhibition zone (IZ)” value in the assay with Bacillus cereus is reported as 7.33 mm; in the assay with Staphylococcus aureus it was 7.83 mm; with Enterococcus faecalis it was 6.83 mm; in the assay on Escherichia coli [1] it was 6.83 mm; with Escherichia coli [2] it was 6.16 mm; in [3], 10.33 mm. For the same molecule, the “inhibition zone (IZ)” value with Trichoderma viride [9] is 0 mm; in the assay with Fusarium culmorum [10], 7.5 mm; in assay [11] it was 6.83 mm; in the assay on Geotrichum candidum [12], 6.33 mm; with Aspergillus parasiticus [13] it was 7.5 mm.
Regarding `O=C1CCC2c3ccc(OCc4ccc(F)cc4)cc3CCN12` (stereo not drawn), the “inhibition zone (IZ)” value in the assay with Bacillus cereus came out at 7.5 mm; in the assay with Staphylococcus aureus, 6.33 mm; with Enterococcus faecalis, 0 mm; in the assay with Salmonella typhi, 0 mm; with Escherichia coli [1], 6.16 mm; with Escherichia coli [2] it was 0 mm. For the same molecule, the “inhibition zone (IZ)” value in [3] came out at 8 mm; in the assay on Trichoderma viride [9], 8.1 mm; in the assay with Fusarium culmorum [10] it was 10.5 mm; in [11] it was 10.66 mm; in the assay with Geotrichum candidum [12], 7 mm; in the assay with Aspergillus parasiticus [13], 7.83 mm.
On to `O=C1CCC2c3cc(O)c(Cl)cc3CCN12` (stereo not drawn), for which the outcome in the assay with Bacillus cereus, with Staphylococcus aureus, in the assay with Enterococcus faecalis, with Salmonella typhi, in the assay on Escherichia coli [1] and in the assay on Escherichia coli [2] was inactive. For the same molecule, the result (in assay [3]; in the assay on Aspergillus parasiticus [4]; with Trichoderma viride [5]; in the assay on Fusarium culmorum [6]; in assay [7]; in the assay on Geotrichum candidum [8]) was inactive.
Consider `CCNC(=O)Oc1ccc2c(c1)CCN1C(=O)CCC21` (stereo not drawn), for which the “inhibition zone (IZ)” value in the assay on Bacillus cereus was found to be 6.5 mm; in the assay on Staphylococcus aureus it was 0 mm; in the assay on Enterococcus faecalis, 8.5 mm; with Salmonella typhi, 7.5 mm; with Escherichia coli [1], 6.83 mm; with Escherichia coli [2], 6.33 mm. Besides, the “inhibition zone (IZ)” value in assay [3] is on record as 8.83 mm; with Trichoderma viride [9], 0 mm; in the assay with Fusarium culmorum [10], 0 mm; in assay [11], 9.66 mm; in the assay with Geotrichum candidum [12] it was 0 mm; with Aspergillus parasiticus [13], 0 mm.
For `CN(C)[C@@H]1C(O)=C(C(N)=O)C(=O)[C@@]2(O)C(O)=C3C(=O)c4c(O)cccc4[C@@](C)(O)[C@H]3C[C@@H]12` [TETRACYCLINE], the “inhibition zone (IZ)” value in the assay with Bacillus cereus was 24.33 mm; with Staphylococcus aureus it was 27 mm; in the assay on Enterococcus faecalis, 26 mm; in the assay with Escherichia coli [1], 25.66 mm; with Escherichia coli [2] it was 25.66 mm; in [3], 13.33 mm.
For `O=C(COc1ccc2c(c1)CCN1C(=O)CCC21)Nc1ccccc1` (stereo not drawn), the “inhibition zone (IZ)” value in the assay with Bacillus cereus amounted to 8.83 mm; in the assay with Staphylococcus aureus it was 0 mm; with Enterococcus faecalis, 7.33 mm; with Escherichia coli [1], 7.5 mm; in the assay on Escherichia coli [2], 0 mm; in assay [3] it was 8 mm. Further, the result (in the assay on Trichoderma viride [9]; with Fusarium culmorum [10]; in [11]; with Geotrichum candidum [12]; in the assay on Aspergillus parasiticus [13]) was inactive.
On to `O=C1CCC2c3cc(O)c(O)cc3CCN12` (racemic), for which the “inhibition zone (IZ)” value with Bacillus cereus is 6.66 mm; in the assay with Staphylococcus aureus it was 0 mm; in the assay with Enterococcus faecalis, 0 mm; in the assay on Salmonella typhi, 0 mm; in the assay on Escherichia coli [1] it was 0 mm; in the assay with Escherichia coli [2] it was 0 mm. Also, in assay [3], the “inhibition zone (IZ)” value is 0 mm. Further, the outcome (in the assay with Aspergillus parasiticus [4]; in the assay with Trichoderma viride [5]; in the assay with Fusarium culmorum [6]; in [7]; with Geotrichum candidum [8]) was inactive.
On to `O=C1CCC2c3ccc(O)cc3CCN12` (stereo not drawn), for which the “inhibition zone (IZ)” value is reported as 7.5 mm in the assay with Bacillus cereus; 0 mm in the assay with Staphylococcus aureus; 0 mm in the assay with Enterococcus faecalis; 0 mm in the assay with Salmonella typhi; 0 mm with Escherichia coli [1]; 0 mm in the assay on Escherichia coli [2]. The “inhibition zone (IZ)” value in assay [3] is given as 0 mm. Also, the outcome (with Trichoderma viride [9]; with Fusarium culmorum [10]; in assay [11]; in the assay on Geotrichum candidum [12]; in the assay with Aspergillus parasiticus [13]) was inactive.
On to `O=C(COc1cc2c(cc1OCC(=O)Nc1ccccc1)C1CCC(=O)N1CC2)Nc1ccccc1` (stereo not drawn), for which the outcome in the assay on Bacillus cereus, with Staphylococcus aureus, in the assay on Enterococcus faecalis, in the assay with Salmonella typhi, in the assay with Escherichia coli [1] and in the assay with Escherichia coli [2] was inactive. For the same molecule, the outcome (in assay [3]; in the assay on Aspergillus parasiticus [4]; with Trichoderma viride [5]; in the assay with Fusarium culmorum [6]; in [7]; with Geotrichum candidum [8]) was inactive.
In the case of `CCNC(=O)Oc1cc2c(cc1Cl)CCN1C(=O)CCC21` (stereo not drawn), the outcome with Bacillus cereus, in the assay with Staphylococcus aureus, with Enterococcus faecalis, in the assay with Salmonella typhi, in the assay on Escherichia coli [1] and with Escherichia coli [2] was inactive. The result (in [3]; in the assay with Aspergillus parasiticus [4]; in the assay with Trichoderma viride [5]; in the assay with Fusarium culmorum [6]; in assay [7]; in the assay with Geotrichum candidum [8]) was inactive.
For `O=C(COc1ccc2c(c1)CCN1C(=O)CCC21)N1CCCCC1` (stereo not drawn), the result in the assay on Bacillus cereus, in the assay with Staphylococcus aureus, in the assay with Enterococcus faecalis, in the assay with Salmonella typhi, in the assay with Escherichia coli [1] and in the assay on Escherichia coli [2] was inactive. Besides, the result (in assay [3]; with Trichoderma viride [9]; with Fusarium culmorum [10]; in assay [11]; with Geotrichum candidum [12]; with Aspergillus parasiticus [13]) was inactive.
As to `O=C1CCC2c3ccc(OCc4ccccc4)cc3CCN12` (stereo not drawn), the “inhibition zone (IZ)” value with Bacillus cereus stood at 8.66 mm; with Staphylococcus aureus, 0 mm; in the assay on Enterococcus faecalis it was 6.83 mm; in the assay on Salmonella typhi, 6 mm; in the assay on Escherichia coli [1], 6.33 mm; with Escherichia coli [2] it was 0 mm. In addition, the “inhibition zone (IZ)” value is given as 7.26 mm in assay [3]; 6 mm in the assay on Trichoderma viride [9]; 12 mm in the assay with Fusarium culmorum [10]; 11.33 mm in assay [11]; 6.16 mm with Geotrichum candidum [12]; 6.83 mm in the assay on Aspergillus parasiticus [13].
